Screening data: PubChem BioAssay, several laboratories
An excerpt weighted towards active compounds, which were near 2.9% of everything screened.
TAG inh = inhibitors of triacylglycerol accumulation; H9c2 cells, Nile Red lipid (TAG) fluorescence; cells loaded with 200 µM oleic acid; inhibition, % at 12.5 µM; 230,000 compounds, 0.66% hits; AID 651582;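 active = pattern-corrected inhibition of lipid staining of at least 50% with the nuclear-stain viability signal not falling by more than 50%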
MC4R ag barr = human MC4R agonism via beta-arrestin; U2OS MC4R beta-arrestin complementation, luminescence; percent of melanotan II response, DMSO zero; P32245; 360,000 compounds, 0.98% hits; AID 540308; activation, % at 8.9 µM;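 active = activation above a per-plate cutoff, the mean activation of sample wells on that plate plus 3 SD, cut at about 8% in these data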
Target sequence (P32245 whole entry, looked up): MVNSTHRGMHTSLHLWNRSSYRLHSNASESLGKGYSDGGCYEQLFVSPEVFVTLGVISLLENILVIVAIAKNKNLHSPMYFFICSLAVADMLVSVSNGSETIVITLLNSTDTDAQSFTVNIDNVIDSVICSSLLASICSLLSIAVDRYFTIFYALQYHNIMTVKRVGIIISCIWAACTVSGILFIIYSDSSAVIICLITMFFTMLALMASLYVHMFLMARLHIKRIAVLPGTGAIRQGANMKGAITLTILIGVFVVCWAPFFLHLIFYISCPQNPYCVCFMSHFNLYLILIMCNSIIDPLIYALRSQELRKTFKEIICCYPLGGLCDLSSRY
GalR3 antagonist = antagonists of human GalR3. HEK293 GalR3-CNG cAMP membrane potential fluorescence; galR3 body fused to GalR1 C-terminus. inhibition, % at 3 µM. 360,000 compounds, 0.44% hits. AID 651719;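 active = inhibition above the screen-wide average plus 3 SD, cut at about 13% in these data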;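 note: forskolin and galanin both at EC90 stimulate the cells; cAMP rise reported by CNG channel membrane potential dye signal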
Target sequence (O60755 1-299 limits assumed): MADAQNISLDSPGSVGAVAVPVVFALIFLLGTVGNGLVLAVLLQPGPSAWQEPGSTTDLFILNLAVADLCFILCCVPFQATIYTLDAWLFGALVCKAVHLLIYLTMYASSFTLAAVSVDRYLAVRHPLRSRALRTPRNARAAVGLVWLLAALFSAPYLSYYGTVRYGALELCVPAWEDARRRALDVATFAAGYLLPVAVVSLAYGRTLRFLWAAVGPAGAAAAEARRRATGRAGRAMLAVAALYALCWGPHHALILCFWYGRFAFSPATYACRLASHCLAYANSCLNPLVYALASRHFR
Efflux pump mplx = blocks antifungal efflux pumps in multiplex yeast assay; S. cerevisiae Candida pump triplex, Nile Red efflux; inhibition, % at 10 µM; 330,000 compounds, 0.44% hits; AID 485275;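 active = plate passing quality check with inhibition over a set limit, or well fluorescence over plate mean plus 4 SD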;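 note: Nile Red retained in pooled yeast measured as flow cytometry median fluorescence; higher means more Nile Red kept so more efflux inhibition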
Calb FLC = C. albicans growth modulation with fluconazole. C. albicans CaCi-2 + fluconazole, Alamar Blue growth, 48 h. AID 1979. 300,000 compounds, 0.57% hits. growth inhibition, % (concentration not given with the values);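 active = growth inhibition above about 58% in most replicates, limit read from the data, passing the limit was not always enough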;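 note: all wells also contain fluconazole at 8 µg/ml as a sub-toxic cotreatment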
MC4R antagonist = human MC4R antagonism in cAMP assay; P32245; MC4R-expressing cells, MTII-stimulated cAMP, LANCE TR-FRET; inhibition, % at 6.5 µM; 360,000 compounds, 0.48% hits;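 active = inhibition above its plate's cutoff, the mean of tested wells on that plate plus 3 SD, cut at about 29% in these data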
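System: U2OS-MC4R stable cell line; Technique: Eu-cAMP/anti-cAMP TR-FRET, emission 671 nm; Repeats: single well per compound; Also added: Melanotan II; Dosing: one concentration, 6.5 µM nominal; Schedule: 30-min compound, 1-h challenge, 1-h detection, room temperature.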
MC4R barr conf = human MC4R beta-arrestin agonism confirmation | shares compounds with MC4R ag barr | U2OS MC4R beta-arrestin recruitment, luminescence; scaled DMSO 0%, Melanotan II 100% | activation, % at 8.9 µM | 2,400 compounds, 31% hits | AID 602192;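 active = mean activation across replicates above the hit cutoff set in the earlier primary screen, cut at about 8% in these data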
MOR DOR agonist = counter-screen for MC4R agonists: agonists of mu-delta opioid heterodimer. 2,400 compounds, 5.8% hits. shares compounds with MC4R ag barr. U2OS PathHunter beta-arrestin, beta-gal luminescence; percent of deltorphin B response, DMSO zero. activation, % at 9.2 µM;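 active = mean activation across replicates exceeds the hit threshold derived in the earlier primary screen, cut at about 18% in these data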
A number is an active result; i = inactive; nt = no result shown; ! = a repeat was not active.

SMILES | TAG inh | MC4R ag barr | GalR3 antagonist | Efflux pump mplx | Calb FLC | MC4R antagonist | MC4R barr conf | MOR DOR agonist
NC(Cc1ccc(C(F)(F)F)cc1)c1csc(Nc2ccc(C(=O)c3ccccc3)cc2)n1 (stereo not given) | i | 13 | i | nt | nt | i | 14 | i
CCCNC(=O)c1cc(C2CCCCN2C(=O)c2ccc(OC)cc2)on1 (stereo not given) | i | i | i | nt | nt | i | nt | nt
CCN(CC)C(=O)C1CCCN(C(=O)c2cc(COc3ccc4ncccc4c3)on2)C1 (stereo not given) | nt | i | i | i | i | i | nt | nt
COc1ccc2ccc(O)c(CN(C)CC(=O)Nc3ccccc3C(F)(F)F)c2c1 | nt | 13 | i | i | i | i | i | i
CCCCCNCC(=O)Nc1cccc(C(=O)Nc2cccc(C(F)(F)F)c2)c1 | i | 15 | i | i | i | i | 16 | i
CN(C)CCCNc1ncnc2scc(-c3ccccc3)c12 | i | i | i | i | i | i | nt | nt
O=C(/C=C/c1ccccc1)NC(=S)Nc1ccccc1 | nt | i | i | i | i | i | nt | nt
COC(=O)c1c(C)[nH]c(C(=O)OCc2ccc(F)cc2)c1C | i | 12 | i | i | i | i | i | i
COCc1cc(N2CCNC[C@@H]2C)ccc1N1CCN(Cc2ccccc2)[C@@H](C)C1 | nt | nt | i | nt | nt | nt | nt | nt
Cc1ccsc1/C=N/NC(=O)c1nnn(-c2nonc2N)c1CSc1ccccc1 | nt | 10.6 | i | i | i | i | i | i
COc1cccc(C(=O)NCCS(=O)(=O)N2CCCC(C)C2)c1 (stereo not given) | i | i | i | nt | nt | i | nt | nt
CCCNC(=O)c1cc(S(=O)(=O)N2CCC3(CC2)OCCO3)ccc1F | i | i | i | nt | nt | i | nt | nt
Cc1ccccc1OCC(=O)Nc1sc2c(c1C#N)CCC2 | nt | 17 | i | i | i | i | i | i
O=C(CSc1ncnc2c1oc1ccccc12)c1cccs1 | i | 13 | i | i | i | i | i | i
Cc1ccc(Nc2nc(N)nc(CCl)n2)cc1 | i | 14 | i | i | i | i | 17 | 18
Cc1ccccc1OCc1nc(-c2ccc(NC(=O)c3ccco3)cc2)no1 | i | 23 | i | i | i | i | i | i
COC(=O)[C@]12C[C@H](CC(=O)NCCC(C)C)C(=O)N(CCC3=CCCCC3)C1=C[C@H](COCc1ccccc1)O[C@@H]2C | nt | nt | i | nt | nt | nt | nt | nt
CCOC(=O)c1nn(-c2ccccc2F)c2nc(-c3ccco3)c(C#N)c(=O)n12 | nt | i | i | i | i | i | nt | nt
COCCCn1c(SCc2ccccc2)nc2cc(OC)c(OC)cc2c1=N | i | i | i | i | i | i | nt | nt
COc1cc(Br)cc(/C=N/NC(=O)Cc2ccccc2)c1O | i | i | i | i | i | i | nt | nt
O=C(CC1c2ccccc2Oc2ccccc21)Nc1ccccc1F | nt | 11 | i | i | i | i | i | i
N/C(=N\NS(=O)(=O)c1ccccc1)c1ccccn1 | i | i | i | i | i | i | nt | nt
COC(=O)[C@]12C[C@H](CC(=O)NCC3CCCCC3)C(=O)N(CCc3ccc(OC)c(OC)c3)C1=C[C@H](C(C)(C)C)O[C@@H]2C | nt | nt | i | nt | nt | nt | nt | nt
CSc1ccccc1NC(=O)Cn1c(-c2cscn2)nc2ccccc21 | nt | i | i | i | i | i | nt | nt
Cc1cc(C)cc(OCc2nnc(SCC(=O)N3CCN(c4ccccc4)CC3)o2)c1 | i | 10.0 | i | i | i | i | i | i
SMILES | TAG inh | MC4R ag barr | GalR3 antagonist | Efflux pump mplx | Calb FLC | MC4R antagonist | MC4R barr conf | MOR DOR agonist
C[C@H](CO)N1C[C@H](C)[C@H](CN(C)S(=O)(=O)c2cccc(C#N)c2)OCc2cnnn2CCCC1=O | i | i | i | nt | nt | i | nt | nt
OCc1nc2ccccc2n1Cc1ccc(Cl)cc1 | i | i | i | i | i | i | nt | nt
CC1CCC(C(C)C)C(OC(=O)Cn2c(-c3ccc(Br)cc3)[n+](C)c3ccccc32)C1 (stereo not given) | 89 | 12 | i | i | 108 | i | 13! | i
O=C(O)c1cccc(NC(=O)c2ccccc2NC(=O)c2cccs2)c1 | i | i | i | nt | nt | i | nt | nt
COc1ccc(NC(=O)COC(=O)c2c(NC(C)=O)sc(C)c2C)cc1 | i | 31 | i | nt | nt | i | 18 | i
O=Cc1c(Cl)nc2ccccn12 | nt | i | i | i | i | i | nt | nt
COc1ccc(-c2cc(NC=O)c3ncc(-c4cccc(C(F)(F)F)c4)n3c2)cc1OC | i | 36.5 | i | nt | nt | i | 26.6 | i
O=C(COC(=O)c1nn(-c2ccccc2C(F)(F)F)cc1O)c1ccc(OC(F)F)cc1 | i | 11 | i | i | i | i | i | i
C[C@H](NS(=O)(=O)c1ccc(Cl)cc1)C(=O)OCC(=O)Nc1cc(S(=O)(=O)N2CCOCC2)ccc1Cl | i | i | i | nt | nt | i | nt | nt
Clc1ccc(-c2nnnn2-c2ccc(Cl)cc2)cc1 | i | i | i | i | i | i | nt | nt
CC[n+]1c(/C=C/c2ccc(OC(C)=O)c(OC)c2)ccc2ccccc21 | nt | i | i | i | i | i | nt | nt
CC(C)(C)c1ccc(S(=O)(=O)NCCOCC(F)(F)C(F)F)cc1 | nt | 13 | i | i | i | i | i | i
CCOc1ccc(CC(=O)Nc2c(C(=O)Nc3ccccc3)oc3ccccc23)cc1OCC | i | 15 | i | i | i | i | 11 | i
